Measurements reported in ChEMBL document CHEMBL4325889, “Natural products hybrids: 3,5,4'-Trimethoxystilbene-5,6,7-trimethoxyflavone chimeric analogs as potential cytotoxic agents against diverse human cancer cells” (Eur J Med Chem, 2019).

Tests used:
Assay type in all cases: functional
[1] = tested on: SNB-19; test: Growth inhibition of human SNB19 cells at 10 uM after 48 hrs by SRB assay relative to control; details: SNB-19, 48 h, read-out: GI
Method in brief: (§1)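 NCI screen against its human cancer cell line panel by the standard NCI protocol, SRB protein stain. Single dose of 10 μM. Percent growth inhibition versus control; values above 100% mean the cell population fell below the starting number. Each value is the mean of duplicates.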

[2] = tested on: BT-549; test: Growth inhibition of human BT549 cells at 10 uM after 48 hrs by SRB assay relative to control; details: BT-549, 48 h, read-out: GI
Method in brief: (§2)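 Screened at the National Cancer Institute by the standard NCI protocol using the sulforhodamine B assay, which measures cellular protein. Single dose of 10 µM. Result is percent growth inhibition; values above 100% mean cell number fell below the initial population. Values are the average of duplicates.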

[3] = tested on: NCI-H460; test: Growth inhibition of human NCI-H460 cells at 10 uM after 48 hrs by SRB assay relative to control; details: NCI-H460, 48 h, read-out: GI; method in brief: as §2
[4] = tested on: PC-3; test: Growth inhibition of human PC3 cells at 10 uM after 48 hrs by SRB assay relative to control; details: PC-3, 48 h, read-out: GI; method in brief: as §2
[5] = tested on: MDA-MB-435; test: Growth inhibition of human MDA-MB-435 cells at 10 uM after 48 hrs by SRB assay relative to control; details: MDA-MB-435, 48 h, read-out: GI; method in brief: as §2
[6] = tested on: OVCAR-8; test: Growth inhibition of human OVCAR8 cells at 10 uM after 48 hrs by SRB assay relative to control; details: OVCAR-8, 48 h, read-out: GI; method in brief: as §2
[7] = tested on: SF-268; test: Growth inhibition of human SF268 cells at 10 uM after 48 hrs by SRB assay relative to control; details: SF-268, 48 h, read-out: GI; method in brief: as §2
[8] = tested on: KM12; test: Growth inhibition of human KM12 cells at 10 uM after 48 hrs by SRB assay relative to control; details: KM12, 48 h, read-out: GI; method in brief: as §2
[9] = tested on: UO-31; test: Growth inhibition of human UO31 cells at 10 uM after 48 hrs by SRB assay relative to control; details: UO-31, 48 h, read-out: GI; method in brief: as §1
[10] = tested on: HT-29; test: Growth inhibition of human HT-29 cells at 10 uM after 48 hrs by SRB assay relative to control; details: HT-29, 48 h, read-out: GI; method in brief: as §2
[11] = tested on: OVCAR-3; test: Growth inhibition of human OVCAR3 cells at 10 uM after 48 hrs by SRB assay relative to control; details: OVCAR-3, 48 h, read-out: GI; method in brief: as §2
[12] = tested on: MOLT-4; test: Growth inhibition of human MOLT4 cells at 10 uM after 48 hrs by SRB assay relative to control; details: MOLT-4, 48 h, read-out: GI; method in brief: as §2
[13] = tested on: SW-620; test: Growth inhibition of human SW620 cells at 10 uM after 48 hrs by SRB assay relative to control; details: SW-620, 48 h, read-out: GI; method in brief: as §1
[14] = tested on: HOP-62; test: Growth inhibition of human HOP62 cells at 10 uM after 48 hrs by SRB assay relative to control; details: HOP-62, 48 h, read-out: GI; method in brief: as §2
[15] = tested on: NCI-H522; test: Growth inhibition of human NCI-H522 cells at 10 uM after 48 hrs by SRB assay relative to control; details: NCI-H522, 48 h, read-out: GI; method in brief: as §2
[16] = tested on: CAKI-1; test: Growth inhibition of human Caki1 cells at 10 uM after 48 hrs by SRB assay relative to control; details: CAKI-1, 48 h, read-out: GI; method in brief: as §2
[17] = tested on: OVCAR-4; test: Growth inhibition of human OVCAR4 cells at 10 uM after 48 hrs by SRB assay relative to control; details: OVCAR-4, 48 h, read-out: GI; method in brief: as §2
[18] = tested on: OVCAR-5; test: Growth inhibition of human OVCAR5 cells at 10 uM after 48 hrs by SRB assay relative to control; details: OVCAR-5, 48 h, read-out: GI; method in brief: as §2
[19] = tested on: ACHN; test: Growth inhibition of human ACHN cells at 10 uM after 48 hrs by SRB assay relative to control; details: read-out: GI; method in brief: as §2
[20] = tested on: UACC-62; test: Growth inhibition of human UACC62 cells at 10 uM after 48 hrs by SRB assay relative to control; details: UACC-62, 48 h, read-out: GI; method in brief: as §1

SMILES	inhibition of growth at 10 µM [1] [%]	inhibition of growth at 10 µM [2] [%]	inhibition of growth at 10 µM [3] [%]	inhibition of growth at 10 µM [4] [%]	inhibition of growth at 10 µM [5] [%]	inhibition of growth at 10 µM [6] [%]	inhibition of growth at 10 µM [7] [%]	inhibition of growth at 10 µM [8] [%]	inhibition of growth at 10 µM [9] [%]	inhibition of growth at 10 µM [10] [%]	inhibition of growth at 10 µM [11] [%]	inhibition of growth at 10 µM [12] [%]	inhibition of growth at 10 µM [13] [%]	inhibition of growth at 10 µM [14] [%]	inhibition of growth at 10 µM [15] [%]	inhibition of growth at 10 µM [16] [%]	inhibition of growth at 10 µM [17] [%]	inhibition of growth at 10 µM [18] [%]	inhibition of growth at 10 µM [19] [%]	inhibition of growth at 10 µM [20] [%]
COc1cccc(C(=O)Nc2cccc(-c3cc(=O)c4c(O)c(OC)c(OC)cc4o3)c2)c1	16.6	34.2	45.6	59.6	33.6	50.7	29.8	43.7	52.9	27.9	34.1	49.3	19	37.1	56.9	23.8	33.4	9.51	35.5	39.1
COc1cc2oc(-c3cccc(C(=O)Nc4ccccc4)c3)cc(=O)c2c(OC)c1OC	4.37	24.2	11.2	29	8.87	34.9	16.7	24.3	35.6	11.5	12.3	43.2	-0.72	13.7	21.9	4.59	1.91	16.2	8.22	29.8
COc1ccc(NC(=O)c2cccc(-c3cc(=O)c4c(O)c(OC)c(OC)cc4o3)c2)cc1	38.4	69	7.3	13.8	-5.05	19.4	45.4	-3.03	6.6	12.3	49.4	-2.73	-1.58	27.8	20.6	6.41	2.54	2.51	16.4	18.9
COc1cc2oc(-c3cccc(C(=O)Nc4ccc5c(c4)OCO5)c3)cc(=O)c2c(OC)c1OC	5.13	42.4	26.9	26.5	4.94	45.9	12.5	32.7	41	17.2	12.7	35.2	-4.89	26.6	26.9	27.9	3.72	16.4	10.2	19.1
